Legend:
TLR7 = target: T1, TLR7 (Mus musculus, UniProt P58681); assay type: in vivo; conditions: mice; single oral dose 5 mg/kg
T1 sequence (P58681 27-1050): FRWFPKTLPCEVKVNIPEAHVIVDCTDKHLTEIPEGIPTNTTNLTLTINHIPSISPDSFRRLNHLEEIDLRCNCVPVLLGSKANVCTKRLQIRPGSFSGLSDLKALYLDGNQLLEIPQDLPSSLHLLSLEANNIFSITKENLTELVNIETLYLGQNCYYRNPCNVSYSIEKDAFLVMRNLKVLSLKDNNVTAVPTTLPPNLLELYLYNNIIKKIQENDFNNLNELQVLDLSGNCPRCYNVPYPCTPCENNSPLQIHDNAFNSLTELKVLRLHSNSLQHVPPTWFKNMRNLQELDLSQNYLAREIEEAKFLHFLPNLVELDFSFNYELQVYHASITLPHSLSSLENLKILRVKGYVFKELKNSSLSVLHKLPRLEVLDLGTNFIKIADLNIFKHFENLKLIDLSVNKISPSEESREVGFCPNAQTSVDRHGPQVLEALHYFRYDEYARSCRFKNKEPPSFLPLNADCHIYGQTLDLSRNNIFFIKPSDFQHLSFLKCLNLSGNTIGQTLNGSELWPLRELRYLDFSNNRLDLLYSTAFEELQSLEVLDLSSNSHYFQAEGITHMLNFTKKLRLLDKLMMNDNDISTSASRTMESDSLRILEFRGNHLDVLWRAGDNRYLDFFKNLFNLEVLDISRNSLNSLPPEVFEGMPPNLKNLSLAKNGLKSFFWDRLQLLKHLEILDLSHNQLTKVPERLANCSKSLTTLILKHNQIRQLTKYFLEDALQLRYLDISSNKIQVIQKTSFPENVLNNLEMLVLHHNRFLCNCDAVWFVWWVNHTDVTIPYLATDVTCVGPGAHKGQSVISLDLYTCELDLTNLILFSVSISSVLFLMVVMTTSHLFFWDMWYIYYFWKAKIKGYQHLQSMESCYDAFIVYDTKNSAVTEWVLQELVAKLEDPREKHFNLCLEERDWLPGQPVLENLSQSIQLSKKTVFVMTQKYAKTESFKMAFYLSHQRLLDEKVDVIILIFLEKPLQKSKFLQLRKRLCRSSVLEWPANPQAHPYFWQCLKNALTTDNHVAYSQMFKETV

TLR9 = target: T2, TLR9 (Homo sapiens, UniProt Q9NR96); assay: Isolated human pDC assay, ODN2216-driven IFN-α; assay type: cell-based; conditions: fixed dose of MHV370
T2 sequence (Q9NR96 26-1032): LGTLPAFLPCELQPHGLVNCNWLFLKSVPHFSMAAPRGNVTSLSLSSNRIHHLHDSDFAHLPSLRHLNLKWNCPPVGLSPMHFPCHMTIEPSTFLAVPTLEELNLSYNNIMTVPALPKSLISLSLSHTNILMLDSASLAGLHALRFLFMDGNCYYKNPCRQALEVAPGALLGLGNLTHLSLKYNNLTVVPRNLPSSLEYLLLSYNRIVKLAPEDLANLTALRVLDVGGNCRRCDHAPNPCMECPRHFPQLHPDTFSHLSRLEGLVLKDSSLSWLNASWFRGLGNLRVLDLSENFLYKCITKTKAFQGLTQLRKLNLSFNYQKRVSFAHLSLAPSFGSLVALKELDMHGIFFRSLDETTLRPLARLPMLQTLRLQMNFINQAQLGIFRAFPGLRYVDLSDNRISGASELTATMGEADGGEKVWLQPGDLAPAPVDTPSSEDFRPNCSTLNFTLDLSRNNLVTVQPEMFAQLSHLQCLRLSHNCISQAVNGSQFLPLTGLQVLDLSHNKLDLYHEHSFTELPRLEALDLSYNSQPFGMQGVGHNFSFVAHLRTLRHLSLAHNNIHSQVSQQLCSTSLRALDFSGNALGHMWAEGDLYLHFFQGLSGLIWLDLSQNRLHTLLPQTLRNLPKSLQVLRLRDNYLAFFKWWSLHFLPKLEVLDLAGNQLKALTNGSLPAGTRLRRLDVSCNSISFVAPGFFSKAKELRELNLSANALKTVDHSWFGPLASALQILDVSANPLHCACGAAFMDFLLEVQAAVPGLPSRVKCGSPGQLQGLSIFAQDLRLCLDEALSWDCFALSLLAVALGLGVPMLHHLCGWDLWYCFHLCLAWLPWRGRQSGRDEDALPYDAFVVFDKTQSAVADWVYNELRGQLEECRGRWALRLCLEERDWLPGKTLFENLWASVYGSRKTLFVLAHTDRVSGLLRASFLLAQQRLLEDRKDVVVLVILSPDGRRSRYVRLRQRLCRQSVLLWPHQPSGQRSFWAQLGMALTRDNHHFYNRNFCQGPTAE
In short: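 pDCs were negatively enriched from PBMCs and resuspended in RPMI1640 with 10 ng/mL recombinant human IL-3. They were pre-treated 30 min with test compound or 0.25% v/v DMSO. Stimulation was 20 h at 37°C, 5% CO2 with ssRNA40 (10 μg/mL plus 25 μg/mL DOTAP) or ODN2216 (0.3 μM). IFN-α in supernatants was read by AlphaLisa; viability by CellTiter-Glo.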

Cc1cc(N2CCc3c(c(C)nn3CC34CCC(NC(=O)[C@@H]5COCCN5)(CC3)CC4)C2)c2cnn(C)c2n1 [MHV370, (S)-N-(4-((5-(1,6-dimethyl-1H-pyrazolo[3,4-b]pyridin-4-yl)-3-methyl-4,5,6,7-tetrahydro-1H-pyrazolo[4,3-c]pyridin-1-yl)methyl)bicyclo[2.2.2]octan-1-yl)morpholine-3-carboxamide]
CD69 expression on B cells, ex vivo R848 stimulation of blood (TLR7): marked inhibition of CD69 expression over a period of 8 h
ODN2216/TLR9-dependent IFN-α secretion from pDCs (TLR9): did not block
